Data on 3 compounds can be found in publication PMC10053980 (ACS infectious diseases, 2023).

The structures appear in SMILES notation. Like-named read-outs stand apart in the source and are kept apart here.

One data set in a line: in vitro. Format: in vitro ADME. The note with it: human, microsomes.
For the next data set, the system named is TM90C2B. Kind of data set: [3H]-hypoxanthine incorporation assay, cross-resistance panel. In kind it is cell-based, Plasmodium falciparum.
Data set [1] relates to P. falciparum Dd2 (PfDd2, parent). Kind of data set: Asexual blood-stage growth inhibition. The note with it: Plasmodium falciparum. Format: cell-based.
Data set [2] deals with P. falciparum strain NF54 stage V gametocytes, female gametes. The data set can be described thus: Dual gamete formation assay. Format: cell-based. The following applies: Plasmodium falciparum, NF54, read-out: Inhibition of female gamete formation.
The next data set concerns PfD10 attB + yDHODH. The data set can be described thus: Asexual blood-stage growth inhibition. In kind it is cell-based, Plasmodium falciparum. The note with it: Saccharomyces cerevisiae, read-out: PfD10 attB + yDHODH EC50. Summed up:
(§1)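 Ring-stage parasites (2% hematocrit, 0.5% parasitemia, final DMSO 0.5%) were exposed to a concentration range for 72 h at 37 °C, 5% CO2. Plates were frozen for at least 16 h and thawed, then SYBR Green lysis buffer was added. Fluorescence was read at 485 nm excitation and 535/528 nm emission. DSM265 (0.8–100 nM) served as plate control. EC50 came from four-parameter nonlinear regression, in technical triplicates with at least 3 biological replicates.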

Data set [3] deals with PfCARL^Q821H (S)-SW703-resistant Dd2 clones. The data set can be described thus: Asexual blood-stage EC50. In kind it is cell-based, Plasmodium falciparum.
For data set [4], the system named is P. falciparum 3D7 (Pf3D7). Kind of data set: Asexual blood-stage growth inhibition. In kind it is cell-based. The note with it: Plasmodium falciparum, 3D7, 72 h, read-out: Pf3D7 EC50.
For a further data set, the system named is 7G8. Kind of data set: [3H]-hypoxanthine incorporation assay, cross-resistance panel. Format: cell-based, Plasmodium falciparum.
Data set [5] relates to PfCytB^I22L (ELQ300-resistant). The data set is described as above. In kind it is cell-based, Plasmodium falciparum.
The subject of data set [6] is PfCARL^L1073I C2 clone beta (Polδ mutant). The data set can be described thus: Asexual blood-stage EC50. The following applies: for EC50: Plasmodium falciparum. Format: cell-based, Plasmodium falciparum.
The next data set can be described thus: physchem. The following applies: kinetic from dmso stock. In kind it is physicochemical.
The test system of a further data set is Dd2-Polδ (parent). The data set can be described thus: Asexual blood-stage EC50. In kind it is cell-based. The following applies: Plasmodium falciparum, DD2, read-out: (S)-SW703 EC50. The method, boiled down:
as §1

The next data set can be described thus: HepG2 cytotoxicity. In kind it is cell-based. The following applies: human, HepG2 cells. The method, boiled down: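 HepG2 cells (600 per well) in EMEM with 5% heat-inactivated FBS and 2 mM glutamine received test compound and were incubated 72 h at 37 °C, 5% CO2. Viability was read by CellTiter Glo (intracellular ATP). CD437 and methotrexate served as positive controls. Two biological runs, each in technical triplicate.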

For the next data set, the system named is PfD10 attB. The data set can be described thus: Asexual blood-stage growth inhibition. The note with it: Plasmodium falciparum, read-out: PfD10 attB EC50. Format: cell-based. The method, boiled down:
as §1

Data set [7] concerns PfCARL^I1139K (KAF156-selected). The data set can be described thus: [3H]-hypoxanthine incorporation assay, cross-resistance panel. In kind it is cell-based, Plasmodium falciparum. The following applies: PfCARL^I1139K relative to parent line Dd2. The method, boiled down:
(§2)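 Cross-resistance was measured by a modified [3H]-hypoxanthine incorporation assay. Fold differences for lab-generated resistant lines are relative to the Dd2 parent. Values are means from two independent experiments.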

The test system of a further data set is Dd2. The data set can be described thus: [3H]-hypoxanthine incorporation assay, cross-resistance panel. In kind it is cell-based, Plasmodium falciparum.
Data set [8] deals with PfeEF2^Y186N (DDD107498-resistant). The data set is described as above. In kind it is cell-based, Plasmodium falciparum.
Data set [9] deals with P. falciparum strain 3D7A. Kind of data set: Two color flow cytometry rate of kill assay. Format: cell-based, Plasmodium falciparum. The following applies: 0, 24 or 48 h exposure at 10X EC50; compared with chloroquine and artesunate. Background: Flow cytometry measures light scatter and fluorescence of single cells or particles in a stream.
A further data set concerns RF12 (PH-1263-C). Kind of data set: [3H]-hypoxanthine incorporation assay, cross-resistance panel. Format: cell-based, Plasmodium falciparum.
Data set [10] deals with PfACT^Q116K (S)-SW703-resistant Dd2 clone. The data set can be described thus: Asexual blood-stage EC50. In kind it is cell-based, Plasmodium falciparum. The note with it: for EC50: Plasmodium falciparum. The method, boiled down: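 Cloned resistant parasites were exposed to test compound or KAF156 over a concentration range for 72 h at 37 °C (2% hematocrit, 0.5% parasitemia, 0.5% DMSO). Freeze–thaw was followed by SYBR Green lysis and fluorescence at 485/535 or 528 nm. EC50 was fitted by four-parameter regression. Fold shift is relative to the Dd2 parent. Technical triplicates, at least three independent experiments.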

Data set [11] concerns PfCARL^S1057T (S)-SW703-resistant Dd2 clones. Kind of data set: Asexual blood-stage EC50. In kind it is cell-based, Plasmodium falciparum.
The test system of another data set is NF54. Kind of data set: [3H]-hypoxanthine incorporation assay, cross-resistance panel. In kind it is cell-based. The note with it: Plasmodium falciparum, NF54, read-out: (S)-SW703 EC50.
In data set [12] the test system is PfDHODH (DSM265-resistant). Kind of data set: [3H]-hypoxanthine incorporation assay, cross-resistance panel. In kind it is cell-based, Plasmodium falciparum. Summed up: as §2
Data set [13] has as its system P. berghei liver stage (Pb-Luc sporozoites). Kind of data set: Liver stage activity assay. Format: cell-based. The note with it: Plasmodium berghei, read-out: Liver-stage EC50.
For data set [14], the system named is PfCARL^L830I (S)-SW703-resistant Dd2 clones. The data set can be described thus: Asexual blood-stage EC50. In kind it is cell-based, Plasmodium falciparum.
Another data set has as its system K1. Kind of data set: [3H]-hypoxanthine incorporation assay, cross-resistance panel. Format: cell-based, Plasmodium falciparum.
The test system of data set [15] is PfPI4K^S743T (MMV390048-resistant). The data set is described as above. In kind it is cell-based, Plasmodium falciparum.
For data set [16], the system named is P. falciparum strain NF54 stage V gametocytes, male gametes. The data set can be described thus: Dual gamete formation assay. In kind it is cell-based, Plasmodium falciparum. The note with it: 1 μM, 48 h.
Data set [17] relates to PfACT^S242* CRISPR mutant. The note with it: cited from earlier work.
The next data set has as its system PfCARL L1073Q mutants. The following applies: cited from earlier work.
Setting [18] is: Flask 2 clone F3, PfCARL^Q821H, vs Dd2 parent.
[19] abbreviates: Plasmodium falciparum, read-out: (S)-SW703 EC50.
Where [20] appears, read: Flask 4 clone F2, PfACT^Q116K, vs Dd2 parent.
Setting [21] is: Flask 3 clone D11, PfCARL^S1057T, vs Dd2 parent.
Where [22] appears, read: Flask 1 clone B4, PfCARL^L830I, vs Dd2 parent.

One may read the microsomal CLint as a measure of how fast metabolising enzymes remove a compound, apart from limits set by blood flow. A low value points to greater metabolic stability. A word on the EC50: it is the midpoint of the concentration-response curve. In general, inhibition refers to how much of the control response was suppressed. Usually solubility stands for the concentration that dissolves in the medium under given conditions. Broadly, the CC50 is the concentration giving 50% cytotoxicity.

On to `Cc1cccc(C)c1CC1CN(C(=O)[C@@H](N)Cc2ccc(O)cc2)C1` [(S)-SW703, (S)-2-amino-1-(3-(2,6-dimethylbenzyl)azetidin-1-yl)-3-(4-hydroxyphenyl)propan-1-one], for which the microsomal CLint in “in vitro” is 197 µL/min/mg. Besides, the EC50 is 370 ± 41 nM with TM90C2B (Plasmodium falciparum, TM90C2B, read-out: (S)-SW703 EC50); 810 ± 150 nM in [1] (DD2, 72 h, read-out: PfDd2 EC50); 1300 nM in the data set on PfD10 attB + yDHODH; 780 ± 92 nM in data set [4]; 410 ± 32 nM in the data set with 7G8 (setting [19]); 230 ± 46 nM in [5] ({}). For the same compound, the EC50 in [6] (read-out: (S)-SW703 EC50) was 8800 ± 1200 nM; with Dd2-Polδ (parent), 930 ± 110 nM; in the data set with PfD10 attB it was 1500 nM; in the data set with Dd2 (Plasmodium falciparum, DD2, read-out: (S)-SW703 EC50), 300 ± 31 nM; in data set [8] ({}) it was 270 ± 25 nM; with RF12 (PH-1263-C) (setting [19]) it was 370 ± 10 nM. For the same compound, the EC50 in data set [10] (DD2, read-out: (S)-SW703 EC50) is 1900 ± 240 nM; in the data set with NF54, 340 ± 36 nM; in data set [12] (Plasmodium falciparum, DSM265, read-out: (S)-SW703 EC50), 290 ± 9 nM; in [13], 570 ± 210 nM; in the data set with K1 (setting [19]), 350 ± 39 nM; in data set [15] ({}), 290 ± 42 nM. Also, the “(S)-SW703 EC50 fold shift” value is listed as 1.1 fold in the data set on TM90C2B (TM90C2B relative to NF54); 52 fold in data set [3] (setting [18]); 60 fold in [3] (Flask 3 clone D7, PfCARL^Q821H, vs Dd2 parent); 1.2 fold in the data set on 7G8 (7G8 relative to NF54); 0.75 fold in data set [5] (PfCytB^I22L relative to parent line Dd2); 9.5 fold in data set [6] (C2 clone beta, PfCARL^L1073I, vs Dd2-Polδ parent). The “(S)-SW703 EC50 fold shift” value in data set [7] is above 16.6 fold; with Dd2 (Dd2 relative to NF54), 0.88 fold; in data set [8] (PfeEF2^Y186N relative to parent line Dd2), 0.91 fold; with RF12 (PH-1263-C) (RF12 relative to NF54), 1.1 fold; in [10] (setting [20]), 2.3 fold; in [11] (Flask 1 clone G3, PfCARL^S1057T, vs Dd2 parent) it was 12 fold. Moreover, the “(S)-SW703 EC50 fold shift” value in data set [11] (setting [21]) was found to be 15 fold; in data set [11] (Flask 3 clone G5, PfCARL^S1057T, vs Dd2 parent) it was 16 fold; in data set [11] (Flask 4 clone D4, PfCARL^S1057T, vs Dd2 parent) it was 12 fold; in [11] (Flask 4 clone G3, PfCARL^S1057T, vs Dd2 parent), 14 fold; in [12] (PfDHODH relative to parent line Dd2), 0.95 fold; in data set [14] (setting [22]), 31 fold. Also, the “(S)-SW703 EC50 fold shift” value was found to be 31 fold in data set [14] (Flask 1 clone F9, PfCARL^L830I, vs Dd2 parent); 32 fold in [14] (Flask 2 clone C5, PfCARL^L830I, vs Dd2 parent); 27 fold in data set [14] (Flask 2 clone E8, PfCARL^L830I, vs Dd2 parent); 1.0 fold in the data set on K1 (K1 relative to NF54); 0.97 fold in [15] (PfPI4K^S743T relative to parent line Dd2). In addition, in data set [2], the inhibition at 1 µM is 1.2 ± 1.7%. In addition, the solubility in “physchem” (pH 2, simulated gastric fluid) is above 34 µg/mL; in “physchem” (pH 6.5, aqueous buffer), above 34 µg/mL. This compound also showed a CC50 at 72 h in “HepG2 cytotoxicity” above 50000 nM. Moreover, the “Rate of kill (killing kinetics)” value in data set [9] was “fast-killing mechanism”. In addition, the “Inhibition of male gamete formation” value in data set [16] came out at 18.3%.

Take `CC1(C)c2nc(-c3ccc(F)cc3)c(Nc3ccc(Cl)cc3)n2CCN1C(=O)CN` [GNF179]: in [3] (cross-resistance of (S)-SW703-resistant clones), the “fold resistance of parasites bearing PfCARL^Q821H mutations” value is recorded as “about 5 fold”. In addition, the “resistance conferred by PfACT^S242* CRISPR mutant” value in data set [17] is reported as “high-level resistance”. For the same compound, the “resistance conferred by PfCARL L1073Q” value with PfCARL L1073Q mutants is reported as “did not confer resistance”.

Turning to `CC1(C)c2nc(-c3ccc(F)cc3)c(Nc3ccc(F)cc3)n2CCN1C(=O)CN` [KAF156, reference compound], the EC50 in data set [1] (DD2, read-out: KAF156 EC50) stood at 12 ± 1.7 nM; in data set [3] (Plasmodium falciparum, DD2, read-out: KAF156 EC50, Flask 2 clone F3, PfCARL^Q821H), 57 ± 6.6 nM; in data set [6] (read-out: KAF156 EC50) it was 16 ± 2.7 nM; in [10] (DD2, read-out: KAF156 EC50), 22 ± 4.5 nM; in [11] (Plasmodium falciparum, DD2, read-out: KAF156 EC50, Flask 3 clone D11, PfCARL^S1057T), 18 ± 1.8 nM; in data set [14] (Plasmodium falciparum, DD2, read-out: KAF156 EC50, Flask 1 clone B4, PfCARL^L830I) it was 22 ± 3.4 nM. Further, the “KAF156 EC50 fold shift” value was determined as 4.7 fold in data set [3] (setting [18]), 1.8 fold in data set [10] (setting [20]), 1.5 fold in [11] (setting [21]) and 1.8 fold in data set [14] (setting [22]). Also, the “resistance conferred by PfACT^S242* CRISPR mutant” value in data set [17] is “high-level resistance”. In addition, in the data set with PfCARL L1073Q mutants, the “resistance conferred by PfCARL L1073Q” value is “did not confer resistance”.
